# Measurements reported in ChEMBL document CHEMBL5712071, “BET bromodomain protein inhibition is a therapeutic option for medulloblastoma” (Oncotarget, 2013).
# The source made the active and inactive calls. No cut-off for these calls is given here.
# How the values were obtained:
# D341 cell line [1] = experiment: Anti-proliferative activity against human D341 cells assessed as reduction in cell viability incubated for 96 hrs by MTT assay; type: functional, cell-based; conditions: D341, 96 h
# Procedure, shortened: (§1)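 Cells seeded in triplicate at 2 × 10^3 per well and allowed to adhere for 24h. JQ1 was given as serial dilutions in full medium, 1nM-6µM, from a 10 mM DMSO stock. Viability was read by MTT at each time point and IC50 derived from dose-response curves. Culture media were RPMI 1640/10% FCS for HD-MB3 (plus 1% NEAA), ONS-76, Daoy and UW-228, and EMEM/10% FCS for D-283 and D-341.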
# D283 Med = experiment: Anti-proliferative activity against human D283 cells assessed as reduction in cell viability incubated for 48 hrs by MTT assay; type: functional, cell-based; procedure, shortened: as §1
# HD-MB03 [2] = experiment: Antitumor activity against human HD-MB03 cells xenografted in female athymic (nu/nu) mouse assessed as reduction in tumor volume at 50 mg/kg, ip measured form days 4 to 14 days relative to untreated control; type: functional, organism-based; conditions: time 4-14 day
# Procedure, shortened: (§2)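 Female athymic nu/nu mice, 4 weeks old, received 2 × 10^7 HD-MB3 cells in Matrigel subcutaneously in the left flank. At 150–200 mm3 they were randomised, n=7 per group, to JQ1 50 mg/kg ip daily or vehicle for 28 days or until tumours exceeded 1000 mm3. Calipers were used, with volume = (breadth × length × height)/2. Time to 1000 mm3 was analysed by Kaplan-Meier.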
# Daoy [3] = experiment: Antiproliferative activity against human Daoy cells at 500 nM incubated for 72 hrs by BrdU ELISA method; type: functional, cell-based
# Procedure, shortened: (§3)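 Cells seeded in triplicate at 2 × 10^3 per well with 24h adherence, then treated with 500 nM JQ1 or DMSO control for 72h. Proliferation was measured by BrdU incorporation ELISA. Experiments were run independently at least 3 times.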
# Daoy [4] = experiment: Induction of apoptosis in human Daoy cells assessed as increase in population of cells in G1 phase at 500 nM incubated for 72 hrs by flow cytometry; type: functional, cell-based
# Procedure, shortened: (§4)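 Cells were cultured with 500 nM JQ1 or DMSO control, trypsinised and washed 3 times in PBS. DNA was stained with propidium iodide for 15 min and DNA content analysed by flow cytometry to give G1 and sub-G1 fractions.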
# HD-MB03 [5] = experiment: Inhibition of BRD4 female athymic (nu/nu) mouse xenografted with human HD-MB03 cells as reduction in MYC protein expression in tumor at 50 mg/kg, ip administered at 0, 12, 24 and 36 hrs over 2-day course by Western blot analysis; type: functional, organism-based
# Procedure, shortened: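 Same flank HD-MB3 xenografts in female nu/nu mice. Given 4 i.p. doses of JQ1 50 mg/kg (or DMSO) at 0, 12, 24 and 36h; tumours excised 4h after the last dose and snap-frozen. MYC measured by RT-PCR (mean ± S.D.) or western blot with β-actin loading control, 3 tumours per group.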
# [6] = biological target: Bromodomain-containing protein 4 (Homo sapiens) (UniProt O60885); conditions: HD-MB03, dose 500.0 nM, time 12.0 hrs
# ONS-76 [7] = experiment: Anti-proliferative activity against human ONS-76 cells assessed as reduction in cell viability incubated for 120 hrs by MTT assay; type: functional, cell-based; conditions: ONS-76, 120 h; procedure, shortened: as §1
# Daoy [8] = experiment: Anti-proliferative activity against human Daoy cells assessed as reduction in cell viability incubated for 96 hrs by MTT assay; type: functional, cell-based; procedure, shortened: as §1
# [9] = biological target: Bromodomain-containing protein 4 (Homo sapiens) (UniProt O60885); conditions: UW228, dose 500.0 nM, time 24.0 hrs
# Mus musculus = experiment: […] of cell proliferation in female athymic (nu/nu) mouse xenografted with human HD-MB03 cells as reduction in number of proliferating cells in tumor at 50 mg/kg, ip administered at 0, 12, 24 and 36 hrs over 2-day course by immunostaining and hematoxylin-eosin staining; type: functional, organism-based
# Procedure, shortened: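 HD-MB3 cells in Matrigel (2 × 10^7) injected subcutaneously into the left flank of 4-week-old female nu/nu mice. Given JQ1 50 mg/kg i.p. or DMSO vehicle at 0, 12, 24 and 36h; killed 4h after the last dose. Fixed 5 µm tumour sections underwent pH 6.0 retrieval and Ki67 (1:25) immunostaining with H&E; positive cells quantified, 3 tumours per group.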
# ONS-76 [10] = experiment: Induction of apoptosis in human ONS-76 cells assessed as increase in population of cells in sub-G1 phase at 500 nM incubated for 72 hrs by flow cytometry; type: functional, cell-based
# Procedure, shortened: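 PI flow cytometry: cells seeded in triplicate, adhered 24h, then exposed to 500 nM JQ1 or DMSO control (methods give 48h culture, legend gives 72h). Harvested by trypsin, washed 3 times in PBS, stained with propidium iodide 15 min, DNA content read by flow cytometry. Sub-G1 fraction taken as apoptotic. Experiments repeated at least 3 times.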
# UW228 [11] = experiment: Induction of apoptosis in human UW228 cells assessed as increase in population of cells in G1 phase at 500 nM incubated for 72 hrs by ELISA; type: functional, cell-based
# D341 cell line [12] = experiment: Induction of apoptosis in human D341 cells assessed as increase in population of cells in sub-G1 phase at 500 nM incubated for 72 hrs by flow cytometry; type: functional, cell-based; procedure, shortened: as §4
# Daoy [13] = experiment: Induction of apoptosis in human Daoy cells assessed as increase in population of cells in G1 phase at 500 nM incubated for 72 hrs by ELISA; type: functional, cell-based
# Daoy [14] = experiment: Anti-proliferative activity against human Daoy cells assessed as reduction in cell viability incubated for 120 hrs by MTT assay; type: functional, cell-based; procedure, shortened: as §1
# UW228 [15] = experiment: Antiproliferative activity against human UW228 cells at 500 nM incubated for 72 hrs by BrdU ELISA method; type: functional, cell-based; procedure, shortened: as §3
# [16] = biological target: Bromodomain-containing protein 4 (Homo sapiens) (UniProt O60885); conditions: Daoy, dose 500.0 nM, time 24.0 hrs
# [17] = biological target: Bromodomain-containing protein 4 (Homo sapiens) (UniProt O60885); conditions: ONS-76, dose 500.0 nM, time 72.0 hrs
# HD-MB03 [18] = experiment: Antitumor activity against human HD-MB03 cells xenografted in female athymic (nu/nu) mouse assessed as increase in mouse survival time at 50 mg/kg, ip for 28 days relative to untreated control; type: functional, organism-based; conditions: time 28.0 day; procedure, shortened: as §2
# UW228 [19] = experiment: Induction of apoptosis in human UW228 cells assessed as increase in population of cells in G1 phase at 500 nM incubated for 72 hrs by flow cytometry; type: functional, cell-based
# ONS-76 [20] = experiment: Induction of apoptosis in human ONS-76 cells assessed as increase in population of cells in sub-G1 phase at 500 nM incubated for 72 hrs by ELISA; type: functional, cell-based
# Procedure, shortened: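 Cell death ELISA on ONS-76 or UW-228 cells seeded 2 × 10^3 per well in triplicate and allowed 24h to adhere. Treated with 500 nM JQ1 or DMSO for 72h, then apoptotic cell death measured by Cell Death Detection ELISA per kit protocol. Experiments repeated at least 3 times.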
# ONS-76 [21] = experiment: Anti-proliferative activity against human ONS-76 cells assessed as reduction in cell viability incubated for 72 hrs by MTT assay; type: functional, cell-based; conditions: ONS-76, 72 h; procedure, shortened: as §1
compound,measurement,setting,value
Cc1sc2c(c1C)C(c1ccc(Cl)cc1)=N[C@@H](CC(=O)OC(C)(C)C)c1nnc(C)n1-2,IC50,D341 cell line [1],157 nM
same,IC50,D283 Med,> 1000 nM
same,Activity,HD-MB03 [2],Active
same,Activity,Daoy [3],Active
same,Activity,Daoy [4],Active
same,inhibition,HD-MB03 [5],Active
same,inhibition,[6],Active
same,IC50,ONS-76 [7],123 nM
same,IC50,Daoy [8],> 1000 nM
same,inhibition,[9],Active
same,Activity,Mus musculus,Active
same,Activity,ONS-76 [10],Active
same,Activity,UW228 [11],Active
same,Activity,D341 cell line [12],Active
same,Activity,Daoy [13],Active
same,IC50,Daoy [14],544 nM
same,Activity,UW228 [15],Active
same,inhibition,[16],Active
same,inhibition,[17],Active
same,Activity,HD-MB03 [18],Active
same,Activity,UW228 [19],Active
same,Activity,ONS-76 [20],Active
same,IC50,ONS-76 [21],87 nM
